From PubChem
Compounds with a hit are over-represented: about 1.7% of the library has one in this group of screens.
TPT1 inh: C. albicans TPT1 enzyme inhibition; inhibition, % at 5 µM; recombinant caTPT1, FP RNA substrate dephosphorylation; 0.81% of 300,000 active; AID 1962;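 active = inhibition above the mean of all tested compounds plus 3 SD, set per screening campaign, cut at about 24% in these data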;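 note: plate controls were DMSO alone for no effect and ferristatin control at 100 nM for full effect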
CSN deneddyl inh: blocks human CSN-mediated cullin deneddylation. 0.38% of 360,000 active. Q92905. Purified CSN, SCF-Nedd8-OG deneddylation, fluorescence polarization. inhibition, % at 12.5 µM;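 active = pattern-corrected inhibition above about 35%, with an unprinted fluorescence ratio check between 0.5 and 1.5, limit read from the data, passing the limit was not always enough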;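 note: 0% = enzyme with substrate and 100% = substrate without enzyme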
Target sequence (Q92905 whole entry, looked up, one chain of several): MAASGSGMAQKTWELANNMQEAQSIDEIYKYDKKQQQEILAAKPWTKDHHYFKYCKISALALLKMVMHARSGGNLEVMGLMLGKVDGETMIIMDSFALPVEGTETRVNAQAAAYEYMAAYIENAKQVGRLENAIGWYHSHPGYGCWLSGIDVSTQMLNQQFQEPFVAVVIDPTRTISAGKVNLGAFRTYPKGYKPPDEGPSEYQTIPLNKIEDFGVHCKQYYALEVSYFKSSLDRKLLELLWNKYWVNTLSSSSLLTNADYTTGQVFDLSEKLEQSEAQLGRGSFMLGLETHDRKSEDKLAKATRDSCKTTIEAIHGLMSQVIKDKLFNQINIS
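Assay system: purified human Csn5 enzyme expressed in HEK293T cells; Input: 0.24 nM Csn5 enzyme, final concentration; Reagent: 10 nM SCFSkp2-Nedd8OG; Compound dosing: 12.5 µM single point; Times: reaction 90 min, room temperature; Technique: fluorescence polarization readout.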
IDE cell activ: boosts human insulin-degrading enzyme activity in HEK cells. FAbeta-B cleavage, fluorescence polarization; 0% vehicle, 100% cell-free pure enzyme wells. activation, % at 5.96 µM. 0.073% of 340,000 active. AID 493087;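 active = activation above the mean of all tested compounds plus 3 SD, set per screening campaign, cut at about 17% in these data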
IDE cell inh: inhibitors of human insulin-degrading enzyme in cells. AID 434962. P14735. HEK cells, FAbetaB cleavage, fluorescence polarization. inhibition, % at 5.59 µM. 0.41% of 320,000 active;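 active = percent inhibition above the average of all tested compounds plus 3 SD, set per screening campaign, cut at about 16% in these data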;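 note: IDE supplied by intact live HEK cells; FP after avidin binding of uncleaved biotin substrate so inhibition keeps polarization high; 0% = DMSO wells and 100% = 60 µM reference IDE inhibitor Ii1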
Rpn11 block: inhibitors of human proteasome Rpn11. O00487. human 26S proteasome, Ub4-pepOG fluorescence polarization; 20S core pre-blocked with epoxomicin. calls only at 20 µM. 0.59% of 360,000 active;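 active = inhibition at 20 µM, scaled to each plate's controls, above about 33%, limit read from the data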
Target sequence (O00487 whole entry, looked up): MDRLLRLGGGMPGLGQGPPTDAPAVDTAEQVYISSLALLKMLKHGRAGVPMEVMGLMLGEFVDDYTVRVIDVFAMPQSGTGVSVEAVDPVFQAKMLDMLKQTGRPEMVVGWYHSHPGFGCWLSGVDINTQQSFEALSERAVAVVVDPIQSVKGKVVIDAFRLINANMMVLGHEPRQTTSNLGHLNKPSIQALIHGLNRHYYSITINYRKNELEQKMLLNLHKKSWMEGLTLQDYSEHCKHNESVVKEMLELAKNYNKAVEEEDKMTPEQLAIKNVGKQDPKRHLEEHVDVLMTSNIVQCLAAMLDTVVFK
HNF4A DNA FP: change in binding of human HNF4 alpha to DNA; P41235; HNF4a-FITC DNA binding, fluorescence polarization, 1 h; activity change, % at 10 µM; 0.3% of 360,000 active; AID 1224865; in the data active = activity change above about 30%, passing the limit was not always enough
Rpn11 confirm: confirmation of human proteasome Rpn11 inhibitors | purified human 26S proteasome, Ub4-pepOG fluorescence polarization; proteasome pretreated with epoxomicin | 29% of 1,900 active | inhibition, % at 20 µM | shares compounds with Rpn11 block | AID 602318
MMP-2 counter: counter-screen for RPN11 inhibitors: inhibition of human MMP-2 | shares compounds with Rpn11 block | recombinant MMP-2, FRET peptide cleavage fluorescence | inhibition, % at 20 µM | 4% of 1,900 active | AID 602330;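 note: human MMP-2 activated beforehand with APMA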
Thrombin inh: thrombin (bovine) inhibition counter-screen; shares compounds with Rpn11 block; bovine thrombin cleavage of Ub4-pepOG, fluorescence polarization; inhibition, % at 20 µM; 13% of 1,900 active; AID 602333;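 active = mean inhibition at least 40% at 20 µM, or signal 3 deviations below plate average, so some actives read negative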;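 note: plate controls were thrombin with DMSO for no effect and buffer wells lacking thrombin for full effect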
An asterisk follows results filed as active; i = inactive; · = no result shown; + = active, no number. Cut-off read from the data, not from the text of the source, unless noted: active = inhibition above about 40%; inactive = the rest.

SMILES	TPT1 inh	CSN deneddyl inh	IDE cell activ	IDE cell inh	Rpn11 block	HNF4A DNA FP	Rpn11 confirm	MMP-2 counter	Thrombin inh
NS(=O)(=O)c1ccc(NC(=O)Nc2ccccc2)cc1	-4	1	3	-2	+	-3	-14	-11	-31
Cc1ccc(-c2csc(Nc3ccc(S(N)(=O)=O)cc3)n2)o1	14	7	-2	2	+	18	0	-1	-6
OCC1(CCOc2ccccc2)CCN(Cc2ccc3c(c2)OCCO3)CC1	-1	2	-5	-5	i	0	·	·	·
O=C(N/N=C/c1ccncc1)c1ccc(NC(=O)c2cccc(Cl)c2)cc1	5	78*	-10	8	+	31	19	-32	-10
COc1ccc(/C=C/C(=O)c2c(C)cc(C)[nH]c2=O)c2ccccc12	12	4	4	-4	+	6	24	-33	5
COc1ccc(OC)c(N=c2ssnc2Cl)c1	-1	0	1	-2	i	-1	·	·	·
O=C(CCCN1C(=O)/C(=C\c2cccs2)SC1=S)NNC(=O)c1cccnc1	3	-5	-1	0	+	12	3	13	-2
O=C(CSc1nc2nc(-c3cccs3)cc(C(F)(F)F)c2c(=O)[nH]1)Nc1ccc(F)c(F)c1	9	14	-1	6	+	-12	57*	-8	0
COc1ccc(C(C)=O)cc1CN1C(=O)C(C)N(c2ccc(C)cc2)C1=O (configuration not stated)	-2	-4	3	8	i	-3	·	·	·
O=C(Nc1ccc(S(=O)(=O)Nc2ccccc2)cc1)C1COc2ccccc2O1 (configuration not stated)	0	5	0	-5	+	19	-8	0	-4
Cc1ccc2nc(SCc3ccc([N+](=O)[O-])cc3)[nH]c2c1	5	1	-8	5	i	-6	·	·	·
Oc1c(CN2CCOCC2)cc(CN2CCOCC2)cc1CN1CCOCC1	·	2	2	·	+	0	3	-19	3
Cc1ccc(-n2c(-c3ccco3)nc3nc4ccccc4nc32)cc1	-2	15	1	0	+	8	43*	-9	-15
CCS(=O)(=O)N1N=C(c2ccc(NS(C)(=O)=O)cc2)CC1c1ccccc1 (configuration not stated)	7	35*	0	8	+	86*	153*	-20	139*
O=C(N/N=C/c1ccc(Cl)cc1Cl)c1ccc2nc[nH]c2c1	1	2	-22	14	+	0	63*	-38	37
CC(C)C[C@H]1CNC(=O)C(=O)N1CC1CCN(CCC(C)(C)C)CC1	·	3	2	·	i	4	·	·	·
CC1=C(C(=O)OCc2ccc3c(c2)OCO3)C(c2ccc(O)c([N+](=O)[O-])c2)NC(=O)N1 (configuration not stated)	-8	-3	6	-5	i	1	·	·	·
C#CCOCCOCCOCCNc1nc(N2CCN(C(=O)CCCCCCCCCCNC(=O)[C@H]([C@@H](C)CC)n3cc(CCCCN=C(N)N)nn3)CC2)nc(N2CCN(C(=O)CCCCCCCCCCNC(=O)[C@@H]([C@H](C)O)n3cc(C)nn3)CC2)n1	3	97*	51*	-1	+	186	15	-14	20
CN(C)c1ccc(C2CNC(c3ccc(Cl)c([N+](=O)[O-])c3)c3[nH]c4ccccc4c32)cc1 (configuration not stated)	4	12	-5	8	i	4	·	·	·
Cc1ccccc1-c1csc(C(O)c2cccnc2)n1 (configuration not stated)	·	0	·	·	i	1	·	·	·
COc1ccc(N2C(=O)c3ccccc3NC23CCCC3)cc1	-2	-1	5	3	+	-3	-5	-36	0
Cc1cc2nc(CS)[nH]c2cc1C	6	6	-2	-1	+	35	53*	14	1
NS(=O)(=O)c1ccc(N/C=C\C(=O)c2ccc(F)cc2)cc1	3	-1	4	2	i	1	·	·	·
COc1ccc(C=C2SC(=S)N(CCCC(=O)Nc3ccc(C(=O)O)c(O)c3)C2=O)cc1OC	·	9	·	·	+	23	97*	-30	79*
COc1ccccc1Cc1c(-c2cccc(Br)c2)nc2c(C)cc(Br)cn12	·	4	·	·	+	12	15	-7	20
SMILES	TPT1 inh	CSN deneddyl inh	IDE cell activ	IDE cell inh	Rpn11 block	HNF4A DNA FP	Rpn11 confirm	MMP-2 counter	Thrombin inh
Cc1ccc(C(C(=O)NC2CCCCC2)N2CCOCC2)cc1 (configuration not stated)	1	1	-4	-6	i	2	·	·	·
c1ccc(-c2ccccc2OCCCN2CCCCCC2)cc1	-4	10	-3	-1	i	2	·	·	·
COc1cc(-c2ccc(Nc3ccccc3C(=O)O)c(OC)c2)ccc1Nc1ccccc1C(=O)O	·	46	-1	·	+	-29	41*	72*	-29
COC(=O)c1ccc2nc(C3CCCCC3)c(Cc3ccc(C)cc3)n2c1	·	0	·	·	i	6	·	·	·
Cc1ccc(NC(=O)CSc2nc3[nH]ncc3c(=O)[nH]2)cc1Cl	0	0	-2	15	+	-3	-9	-22	-10
CCOC(=O)c1cc2occc2n1Cc1c(F)cccc1Cl	11	5	-2	0	+	16	17	-9	3
COc1ccc(OC)c(NC(=O)CCCNC(=O)c2ccc(Cl)cc2)c1	2	2	1	-2	i	-2	·	·	·
NS(=O)(=O)c1ccc(NS(=O)(=O)c2ccc(NC(=O)c3ccc(-c4ccccc4)cc3)cc2)cc1	8	29	-23	36*	+	-26	109*	32	101*
CC(C)n1ncc2c(C(=O)Nc3ccc(S(N)(=O)=O)cc3)cc(C3CC3)nc21	·	113*	0	-2	+	64	90*	-72	14
O=C(N/N=C/c1ccc(OC(=O)c2cccc(Br)c2)cc1)c1cccnc1	0	5	2	0	i	-1	·	·	·
Cc1ccc(NC(=O)CNCc2ccccc2)cc1Br	3	4	-5	-4	i	0	·	·	·
CCCCNc1c(-c2ccc(OC)c(Sc3ccc(OC)cc3)c2)nc2cnccn12	·	6	0	0	i	8	·	·	·
CC(C)(C)NC(=O)NC(=O)COC(=O)c1ccc2c(c1)S(=O)(=O)N=C1CCCCCN12	0	0	-1	3	i	2	·	·	·
COc1ccc(NC(=O)C(=O)N/N=C\c2ccc(CNC(=O)C(=O)Nc3ccc(C)c(C)c3)o2)c(OC)c1	-2	·	·	4	·	·	·	·	·
